The source of these data is ChEMBL document CHEMBL3784974, “Design and Structural Characterization of Potent and Selective Inhibitors of Phosphatidylinositol 4 Kinase IIIβ” (J Med Chem, 2016).

Each structure is given as a SMILES string. Where only a bound is given, the exact number is not on record here.

Experiment [1] in a line: Inhibition of GST-tagged recombinant human full length PI4K3beta expressed in insect cells preincubated for 15 mins followed by addition of cold ATP/gamma32P-ATP measured after 30 mins in presence of MgCl2. The procedure, abridged:
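Membrane-capture radiometric assay. Purchased enzyme, final 2.5 nM. Enzyme preincubated 15 min with inhibitor (diluted in 10% DMSO), then 30 min reaction. Final: 20 mM Bis-Tris propane pH 7.5, 10 mM MgCl2, 0.075 mM Triton X-100, 0.5 mM EGTA, 1 mM DTT, 100 µM PI in PI:DOPS:DOPC, 500 ng/µL BSA, 2% DMSO, 10 µM ATP, 1 uCi γ32P-ATP. Product spotted on nitrocellulose, washed in 1M NaCl/1% phosphoric acid, phosphorimaged.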

Experiment [2] has as its target Phosphatidylinositol 4,5-bisphosphate 3-kinase catalytic subunit gamma isoform (Homo sapiens, UniProt P48736). Briefly: Inhibition of histidine-tagged recombinant human full length PI3Kgamma expressed in insect cells preincubated for 15 mins followed by addition of cold ATP/gamma32P-ATP measured after 15 mins in presence of MgCl2.
In experiment [3] the target is T1, Phosphatidylinositol 4,5-bisphosphate 3-kinase catalytic subunit delta isoform (Homo sapiens, UniProt O00329).
T1 sequence (O00329 whole entry): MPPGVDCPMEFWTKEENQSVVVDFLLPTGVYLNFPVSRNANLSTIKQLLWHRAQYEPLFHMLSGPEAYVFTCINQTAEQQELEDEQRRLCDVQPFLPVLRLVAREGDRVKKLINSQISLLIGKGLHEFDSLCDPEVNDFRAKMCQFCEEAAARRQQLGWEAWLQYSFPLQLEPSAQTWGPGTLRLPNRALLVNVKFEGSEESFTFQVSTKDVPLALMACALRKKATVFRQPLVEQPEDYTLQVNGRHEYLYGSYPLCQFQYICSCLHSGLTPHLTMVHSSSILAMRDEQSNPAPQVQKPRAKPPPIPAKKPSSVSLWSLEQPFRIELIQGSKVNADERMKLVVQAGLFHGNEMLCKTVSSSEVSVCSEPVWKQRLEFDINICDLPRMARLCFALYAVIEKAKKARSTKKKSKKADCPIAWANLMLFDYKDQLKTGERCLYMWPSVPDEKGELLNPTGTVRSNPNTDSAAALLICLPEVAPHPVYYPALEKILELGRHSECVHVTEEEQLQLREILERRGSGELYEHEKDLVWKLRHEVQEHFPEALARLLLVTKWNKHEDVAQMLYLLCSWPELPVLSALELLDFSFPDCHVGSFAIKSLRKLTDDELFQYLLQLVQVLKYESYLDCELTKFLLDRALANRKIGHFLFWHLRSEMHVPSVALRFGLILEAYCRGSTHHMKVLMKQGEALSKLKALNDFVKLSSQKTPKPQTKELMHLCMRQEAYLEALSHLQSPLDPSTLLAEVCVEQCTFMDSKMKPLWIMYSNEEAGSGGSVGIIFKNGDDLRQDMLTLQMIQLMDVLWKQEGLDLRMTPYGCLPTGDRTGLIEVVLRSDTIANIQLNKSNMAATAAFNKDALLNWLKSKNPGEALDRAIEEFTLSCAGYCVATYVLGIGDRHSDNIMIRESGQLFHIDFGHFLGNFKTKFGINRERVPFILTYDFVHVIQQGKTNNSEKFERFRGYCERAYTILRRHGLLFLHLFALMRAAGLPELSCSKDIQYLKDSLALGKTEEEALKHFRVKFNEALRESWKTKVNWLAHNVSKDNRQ
Briefly: Inhibition of histidine-tagged recombinant human full length PI3Kdelta expressed in baculovirus preincubated for 15 mins followed by addition of cold ATP/gamma32P-ATP measured after 20 mins in presence of MgCl2. In a few lines:
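Final: 50 mM HEPES pH 7.5, 100 mM NaCl, 0.03% CHAPS, 10 mM MgCl2, 1 mM EGTA, 2 mM DTT, 80 µM PIP2 (PIP2:DOPS:DOPC), 500 ng/µL BSA, 2% DMSO, 10 µM ATP, 2.5 uCi γ32P-ATP. Nitrocellulose capture, phosphorimaging.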

In experiment [4] the target is Phosphatidylinositol 3-kinase catalytic subunit type 3 (Homo sapiens, UniProt Q8NEB9). Put plainly: Inhibition of GST-tagged recombinant human full length VPS34 expressed in baculovirus preincubated for 15 mins followed by addition of cold ATP/gamma32P-ATP measured after 1 hr in presence of MnCl2. The procedure, abridged: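 Radiometric membrane-capture assay, 10 nM purchased vps34, 15 min preincubation with inhibitor, then 1 h reaction. Final: 50 mM HEPES pH 7.5, 0.1% CHAPS, 2mM MnCl2, 1 mM EGTA, 2 mM DTT, 100 µM PI in PI:DOPS:DOPC, 500 ng/µL BSA, 2% DMSO, 10 µM ATP, 2.5 uCi γ32P-ATP; spots washed, phosphorimaged.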

Experiment [5] has as its target Phosphatidylinositol 4,5-bisphosphate 3-kinase catalytic subunit alpha isoform (Homo sapiens, UniProt P42336). Put plainly: Inhibition of N-terminal histidine6-tagged recombinant human full length PI3Kalpha expressed in baculovirus infected Sf21 insect cells preincubated for 15 mins followed by addition of cold ATP/gamma32P-ATP measured after 15 mins. In a few lines:
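Radiometric membrane-capture lipid kinase assay. Enzyme premixed with PIP2:DOPS:DOPC vesicles and BSA. Inhibitor diluted in 10% DMSO/kinase buffer, preincubated 15 min, then cold ATP plus γ32P-ATP added and run 15 min. Final conditions: 50mM HEPES pH 7.5, 100mM NaCl, 0.03% CHAPS, 10mM MgCl2, 1mM EGTA, 2mM DTT, 3.3nM PI3Kα, 80µM PIP2, 500ng/µL BSA, 2% DMSO, 10µM ATP, 2uCi γ32P-ATP. Product spotted onto nitrocellulose, washed in 1M NaCl/1% phosphoric acid, phosphorimaged.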

Experiment [6] in a line: Inhibition of N-terminal flag-tagged recombinant human full length PI4K3alpha expressed in baculovirus infected Sf21 insect cells preincubated for 15 mins followed by addition of cold ATP/gamma32P-ATP measured after 25 mins. The procedure, abridged: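 Purchased PI4KIIIα at 1.2 nM; 15 min inhibitor preincubation, 25 min reaction in 20 mM Bis-Tris propane pH 7.5, 10 mM MgCl2, 0.075 mM Triton X-100, 0.5 mM EGTA, 1 mM DTT, 100 µM PI (PI:DOPS:DOPC), 500 ng/µL BSA, 2% DMSO, 10 µM ATP, 2 uCi γ32P-ATP. Radiolabel captured on nitrocellulose, phosphorimaged.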

Experiment [7] concerns the target Phosphatidylinositol 4,5-bisphosphate 3-kinase catalytic subunit beta isoform (Homo sapiens) (UniProt P42338). Put plainly: Inhibition of N-terminal histidine-tagged recombinant human full length PI3Kbeta expressed in baculovirus infected Sf9 insect cells upto 20 uM preincubated for 15 mins followed by addition of cold ATP/gamma32P-ATP measured after 15 mins. In a few lines: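 PI3Kβ 0.6 nM final; inhibitor preincubated 15 min, reaction 15 min. Final: 50 mM HEPES pH 7.5, 100 mM NaCl, 0.03% CHAPS, 10 mM MgCl2, 1 mM EGTA, 2 mM DTT, 80 µM PIP2 (PIP2:DOPS:DOPC), 500 ng/µL BSA, 2% DMSO, 10 µM ATP, 2 uCi γ32P-ATP; membrane capture, phosphorimaging.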

Chain of Phosphatidylinositol 3-kinase catalytic subunit type 3 (Q8NEB9 whole entry): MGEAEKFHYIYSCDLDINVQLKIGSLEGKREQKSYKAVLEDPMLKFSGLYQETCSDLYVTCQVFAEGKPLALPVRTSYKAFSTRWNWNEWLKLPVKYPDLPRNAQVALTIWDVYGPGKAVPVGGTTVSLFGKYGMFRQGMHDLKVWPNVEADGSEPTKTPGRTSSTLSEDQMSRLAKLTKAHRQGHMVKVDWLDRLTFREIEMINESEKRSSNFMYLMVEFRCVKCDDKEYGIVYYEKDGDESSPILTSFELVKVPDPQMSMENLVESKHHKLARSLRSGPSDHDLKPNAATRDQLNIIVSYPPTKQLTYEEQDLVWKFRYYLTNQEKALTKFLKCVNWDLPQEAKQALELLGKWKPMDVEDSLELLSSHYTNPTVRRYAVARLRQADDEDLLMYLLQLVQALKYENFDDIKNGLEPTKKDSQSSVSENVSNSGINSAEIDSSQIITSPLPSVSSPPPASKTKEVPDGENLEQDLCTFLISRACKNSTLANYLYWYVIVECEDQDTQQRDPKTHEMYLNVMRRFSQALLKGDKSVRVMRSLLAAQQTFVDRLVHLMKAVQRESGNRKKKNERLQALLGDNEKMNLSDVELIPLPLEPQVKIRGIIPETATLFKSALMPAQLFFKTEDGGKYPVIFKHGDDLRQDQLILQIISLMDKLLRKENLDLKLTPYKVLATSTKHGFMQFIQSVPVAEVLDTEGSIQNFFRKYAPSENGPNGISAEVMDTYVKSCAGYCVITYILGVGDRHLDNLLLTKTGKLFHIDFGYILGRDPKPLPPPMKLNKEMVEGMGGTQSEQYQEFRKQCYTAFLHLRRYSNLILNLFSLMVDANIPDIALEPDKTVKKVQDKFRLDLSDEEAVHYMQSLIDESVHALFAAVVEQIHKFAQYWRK
Chain of Phosphatidylinositol 4,5-bisphosphate 3-kinase catalytic subunit beta isoform (Homo sapiens) (P42338 whole entry, looked up, canonical isoform): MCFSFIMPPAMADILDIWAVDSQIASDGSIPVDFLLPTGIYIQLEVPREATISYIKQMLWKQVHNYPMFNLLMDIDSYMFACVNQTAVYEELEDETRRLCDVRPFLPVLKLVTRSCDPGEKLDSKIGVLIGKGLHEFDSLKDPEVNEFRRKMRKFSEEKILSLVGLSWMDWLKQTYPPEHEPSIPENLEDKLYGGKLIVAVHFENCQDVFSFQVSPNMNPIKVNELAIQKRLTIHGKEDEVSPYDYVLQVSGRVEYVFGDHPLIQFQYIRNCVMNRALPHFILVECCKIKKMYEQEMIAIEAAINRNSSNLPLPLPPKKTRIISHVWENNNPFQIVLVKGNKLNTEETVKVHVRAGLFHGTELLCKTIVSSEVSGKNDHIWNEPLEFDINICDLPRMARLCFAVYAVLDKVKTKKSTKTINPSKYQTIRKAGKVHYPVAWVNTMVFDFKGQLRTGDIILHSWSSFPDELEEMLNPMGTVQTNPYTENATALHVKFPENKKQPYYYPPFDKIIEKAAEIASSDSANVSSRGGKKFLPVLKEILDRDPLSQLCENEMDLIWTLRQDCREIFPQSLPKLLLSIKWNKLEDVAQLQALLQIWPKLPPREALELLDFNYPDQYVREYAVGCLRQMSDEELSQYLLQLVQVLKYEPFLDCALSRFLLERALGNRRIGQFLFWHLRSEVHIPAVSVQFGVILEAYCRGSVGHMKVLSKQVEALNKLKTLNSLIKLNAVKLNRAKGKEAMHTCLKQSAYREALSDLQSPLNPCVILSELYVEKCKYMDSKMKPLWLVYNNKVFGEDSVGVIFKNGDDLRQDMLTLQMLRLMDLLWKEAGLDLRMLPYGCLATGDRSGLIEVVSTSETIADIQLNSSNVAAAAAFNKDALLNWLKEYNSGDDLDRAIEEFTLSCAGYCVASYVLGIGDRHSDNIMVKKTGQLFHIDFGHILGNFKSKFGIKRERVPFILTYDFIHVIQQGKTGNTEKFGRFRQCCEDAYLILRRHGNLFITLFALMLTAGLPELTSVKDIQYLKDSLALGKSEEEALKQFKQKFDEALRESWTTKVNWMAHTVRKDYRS
Chain of Phosphatidylinositol 4,5-bisphosphate 3-kinase catalytic subunit gamma isoform (P48736 whole entry, canonical isoform): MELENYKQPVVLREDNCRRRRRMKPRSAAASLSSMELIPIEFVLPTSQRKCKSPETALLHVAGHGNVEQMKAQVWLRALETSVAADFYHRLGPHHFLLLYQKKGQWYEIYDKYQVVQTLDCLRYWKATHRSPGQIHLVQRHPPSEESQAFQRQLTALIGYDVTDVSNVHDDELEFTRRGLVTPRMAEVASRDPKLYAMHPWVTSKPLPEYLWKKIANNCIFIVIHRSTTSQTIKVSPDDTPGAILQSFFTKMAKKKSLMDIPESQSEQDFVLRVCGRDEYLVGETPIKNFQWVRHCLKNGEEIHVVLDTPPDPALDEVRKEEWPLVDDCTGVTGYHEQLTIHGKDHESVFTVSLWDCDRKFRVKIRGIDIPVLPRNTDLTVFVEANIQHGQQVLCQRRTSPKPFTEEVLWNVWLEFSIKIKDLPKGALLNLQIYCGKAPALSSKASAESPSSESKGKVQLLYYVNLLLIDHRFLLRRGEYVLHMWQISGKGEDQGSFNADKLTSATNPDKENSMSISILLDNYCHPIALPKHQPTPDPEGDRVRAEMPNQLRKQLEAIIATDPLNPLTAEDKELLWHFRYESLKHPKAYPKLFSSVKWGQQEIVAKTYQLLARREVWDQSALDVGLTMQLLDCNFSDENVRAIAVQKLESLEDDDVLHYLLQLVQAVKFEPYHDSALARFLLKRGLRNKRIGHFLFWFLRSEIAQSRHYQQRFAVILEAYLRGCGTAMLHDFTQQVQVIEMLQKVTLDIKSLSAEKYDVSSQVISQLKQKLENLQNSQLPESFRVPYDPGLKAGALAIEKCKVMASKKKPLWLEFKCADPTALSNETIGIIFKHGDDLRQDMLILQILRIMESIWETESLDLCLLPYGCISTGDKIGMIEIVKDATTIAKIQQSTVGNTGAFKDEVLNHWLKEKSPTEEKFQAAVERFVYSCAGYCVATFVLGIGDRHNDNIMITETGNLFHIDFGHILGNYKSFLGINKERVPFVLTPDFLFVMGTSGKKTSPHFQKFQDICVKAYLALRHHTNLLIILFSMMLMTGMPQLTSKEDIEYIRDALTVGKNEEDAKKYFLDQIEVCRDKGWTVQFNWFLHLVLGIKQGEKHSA
Chain of Phosphatidylinositol 4,5-bisphosphate 3-kinase catalytic subunit alpha isoform (P42336 whole entry, canonical isoform): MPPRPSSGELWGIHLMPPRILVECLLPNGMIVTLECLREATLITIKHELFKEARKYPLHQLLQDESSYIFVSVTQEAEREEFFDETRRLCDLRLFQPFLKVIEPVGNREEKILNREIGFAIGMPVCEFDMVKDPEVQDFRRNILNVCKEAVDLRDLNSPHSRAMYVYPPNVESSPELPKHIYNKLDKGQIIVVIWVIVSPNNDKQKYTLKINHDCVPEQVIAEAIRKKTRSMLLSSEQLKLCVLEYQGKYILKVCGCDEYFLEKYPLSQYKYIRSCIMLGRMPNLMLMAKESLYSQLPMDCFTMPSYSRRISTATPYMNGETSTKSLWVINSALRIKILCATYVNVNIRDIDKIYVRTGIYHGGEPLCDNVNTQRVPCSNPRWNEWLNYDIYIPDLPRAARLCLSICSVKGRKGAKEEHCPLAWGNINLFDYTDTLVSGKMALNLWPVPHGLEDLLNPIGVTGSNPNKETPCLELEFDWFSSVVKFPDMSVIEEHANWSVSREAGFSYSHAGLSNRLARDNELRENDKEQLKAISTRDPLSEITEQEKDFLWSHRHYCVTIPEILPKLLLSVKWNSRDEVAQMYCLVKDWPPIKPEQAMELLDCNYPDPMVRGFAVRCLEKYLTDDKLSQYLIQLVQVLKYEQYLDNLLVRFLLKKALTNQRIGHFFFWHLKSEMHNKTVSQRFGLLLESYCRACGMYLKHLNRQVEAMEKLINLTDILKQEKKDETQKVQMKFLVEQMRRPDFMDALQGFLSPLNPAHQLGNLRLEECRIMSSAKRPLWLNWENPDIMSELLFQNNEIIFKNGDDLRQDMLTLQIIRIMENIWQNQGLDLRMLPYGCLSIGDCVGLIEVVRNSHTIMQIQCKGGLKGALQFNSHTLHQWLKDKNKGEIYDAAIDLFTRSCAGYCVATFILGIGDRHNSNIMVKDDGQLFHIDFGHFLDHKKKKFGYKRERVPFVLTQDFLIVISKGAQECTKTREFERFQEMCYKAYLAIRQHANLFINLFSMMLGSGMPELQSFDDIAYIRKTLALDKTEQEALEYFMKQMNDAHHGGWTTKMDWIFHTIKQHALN

The term IC50 denotes the midpoint of a concentration-inhibition curve. In general, inhibition refers to the relative decrease from the control value, in per cent. Take `COc1ccc(-c2sc(NC(=O)C3CCCC3)nc2C)cc1S(=O)(=O)Nc1ccc(O)cc1`: the IC50 is 7 nM in experiment [1]; 1050 nM in experiment [2]; 152 nM in experiment [3]; greater than 20000 nM in experiment [4]; 2000 nM in experiment [5]; 2600 nM in experiment [6]. Moreover, the inhibition in experiment [7] is less than 50%.

Take `COc1ccc(-c2sc(NC(=O)C(C)(C)C)nc2C)cc1S(=O)(=O)Nc1ccc(O)cc1`: the IC50 in experiment [1] was 3.6 nM; in experiment [2], 20000 nM; in experiment [3] it was 720 nM; in experiment [4] it was greater than 20000 nM; in experiment [5], 10000 nM; in experiment [6], 3000 nM. Also, in experiment [7], the inhibition was less than 20%.
